ChEMBL document CHEMBL1629510, “Efficient synthesis of (6-deoxy-glycopyranosid-6-yl) sulfone derivatives and their effect on Ca2+-ATPase” (Eur J Med Chem, 2010)

species on record: Capra hircus; experiment: Induction of magnesium independent calcium-transporting ATPase activity in goat spermatozoa microsomal membranes at 20 ug by spectrophotometry in presence of […] of calcium channel blocker thapsigargin; type: microsomes; settings: Microsome
Summary of the method: (§1)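 The compound (20 µg) was added together with a fixed concentration of the blocker. Reactions were stopped with 7% ice-cold TCA and read spectrophotometrically. Ca2+-dependent activity (+Ca2+ minus −Ca2+) is given as percent stimulation or inhibition, averaged over four assays.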

SMILES	Activity
CO[C@H]1O[C@H](CS(=O)(=O)C[C@H]2O[C@@H](OC)[C@H](O)[C@H](O)[C@@H]2O)[C@@H](O)[C@H](O)[C@@H]1O	-27%
CO[C@H]1O[C@H](CS(=O)(=O)C[C@H]2O[C@H](OC)[C@H](O)[C@@H](O)[C@H]2O)[C@@H](O)[C@H](O)[C@@H]1O	-36%
CO[C@H]1O[C@H](CS(=O)(=O)C[C@H]2O[C@H](OC)[C@H](O)[C@@H](O)[C@H]2O)[C@@H](O)[C@H](O)[C@H]1O	-38%
CO[C@H]1O[C@H](CS(=O)(=O)C[C@H]2O[C@H](OC)[C@H](O)[C@@H](O)[C@@H]2O)[C@@H](O)[C@H](O)[C@@H]1O	-35%
CO[C@H]1O[C@H](CS(=O)(=O)C[C@H]2O[C@H](OC)[C@H](O)[C@H](O)[C@@H]2O)[C@@H](O)[C@H](O)[C@H]1O	-31%
CO[C@@H]1O[C@H](CS(=O)(=O)C[C@H]2O[C@@H](OC)[C@H](O)[C@H](O)[C@@H]2O)[C@@H](O)[C@@H](O)[C@H]1O	-33%
CO[C@H]1O[C@H](CS(=O)(=O)C[C@H]2O[C@H](OC)[C@@H](O)[C@@H](O)[C@@H]2O)[C@@H](O)[C@H](O)[C@@H]1O	-29%
CO[C@H]1O[C@H](CS(=O)(=O)C[C@H]2O[C@H](OC)[C@H](O)[C@@H](O)[C@@H]2O)[C@@H](O)[C@H](O)[C@H]1O	-28%

species on record: Capra hircus; experiment: Induction of magnesium independent calcium-transporting ATPase activity in goat spermatozoa microsomal membranes at 20 ug by spectrophotometry in presence of 300 uM of calcium channel blocker verapamil; type: microsomes; settings: Microsome; summary of the method: as §1

SMILES	Activity
CO[C@H]1O[C@H](CS(=O)(=O)C[C@H]2O[C@@H](OC)[C@H](O)[C@H](O)[C@@H]2O)[C@@H](O)[C@H](O)[C@@H]1O	-5%
CO[C@H]1O[C@H](CS(=O)(=O)C[C@H]2O[C@H](OC)[C@H](O)[C@@H](O)[C@H]2O)[C@@H](O)[C@H](O)[C@@H]1O	-21%
CO[C@H]1O[C@H](CS(=O)(=O)C[C@H]2O[C@H](OC)[C@H](O)[C@@H](O)[C@H]2O)[C@@H](O)[C@H](O)[C@H]1O	-5%
CO[C@H]1O[C@H](CS(=O)(=O)C[C@H]2O[C@H](OC)[C@H](O)[C@@H](O)[C@@H]2O)[C@@H](O)[C@H](O)[C@@H]1O	-3%
CO[C@H]1O[C@H](CS(=O)(=O)C[C@H]2O[C@H](OC)[C@H](O)[C@H](O)[C@@H]2O)[C@@H](O)[C@H](O)[C@H]1O	-9%
CO[C@@H]1O[C@H](CS(=O)(=O)C[C@H]2O[C@@H](OC)[C@H](O)[C@H](O)[C@@H]2O)[C@@H](O)[C@@H](O)[C@H]1O	-8%
CO[C@H]1O[C@H](CS(=O)(=O)C[C@H]2O[C@H](OC)[C@@H](O)[C@@H](O)[C@@H]2O)[C@@H](O)[C@H](O)[C@@H]1O	-2%
CO[C@H]1O[C@H](CS(=O)(=O)C[C@H]2O[C@H](OC)[C@H](O)[C@@H](O)[C@@H]2O)[C@@H](O)[C@H](O)[C@H]1O	-14%

species on record: Capra hircus; experiment: Induction of magnesium independent calcium-transporting ATPase activity in goat spermatozoa microsomal membranes at 20 ug by spectrophotometry in presence of 1 mM of calcium channel blocker orthovanadate; type: microsomes; settings: Microsome; summary of the method: as §1

SMILES	Activity
CO[C@H]1O[C@H](CS(=O)(=O)C[C@H]2O[C@@H](OC)[C@H](O)[C@H](O)[C@@H]2O)[C@@H](O)[C@H](O)[C@@H]1O	-19%
CO[C@H]1O[C@H](CS(=O)(=O)C[C@H]2O[C@H](OC)[C@H](O)[C@@H](O)[C@H]2O)[C@@H](O)[C@H](O)[C@@H]1O	-25%
CO[C@H]1O[C@H](CS(=O)(=O)C[C@H]2O[C@H](OC)[C@H](O)[C@@H](O)[C@H]2O)[C@@H](O)[C@H](O)[C@H]1O	-8%
CO[C@H]1O[C@H](CS(=O)(=O)C[C@H]2O[C@H](OC)[C@H](O)[C@@H](O)[C@@H]2O)[C@@H](O)[C@H](O)[C@@H]1O	4%
CO[C@H]1O[C@H](CS(=O)(=O)C[C@H]2O[C@H](OC)[C@H](O)[C@H](O)[C@@H]2O)[C@@H](O)[C@H](O)[C@H]1O	-17%
CO[C@@H]1O[C@H](CS(=O)(=O)C[C@H]2O[C@@H](OC)[C@H](O)[C@H](O)[C@@H]2O)[C@@H](O)[C@@H](O)[C@H]1O	-21%
CO[C@H]1O[C@H](CS(=O)(=O)C[C@H]2O[C@H](OC)[C@@H](O)[C@@H](O)[C@@H]2O)[C@@H](O)[C@H](O)[C@@H]1O	-27%
CO[C@H]1O[C@H](CS(=O)(=O)C[C@H]2O[C@H](OC)[C@H](O)[C@@H](O)[C@@H]2O)[C@@H](O)[C@H](O)[C@H]1O	-24%

species on record: Capra hircus; experiment: Induction of magnesium independent calcium-transporting ATPase activity in goat spermatozoa microsomal membranes at 70 nM by spectrophotometry; type: microsomes; settings: Microsome
Summary of the method: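 Mg2+-independent Ca2+-ATPase in goat sperm microsomes (2 µg protein) was measured without blockers over varying compound concentrations. Incubation used 3 mM ATP in imidazole/sucrose buffer with EDTA and 2-mercaptoethanol, ±4 mM CaCl2, for 30 min at 37 °C, stopped with ice-cold 7% TCA and read spectrophotometrically. Activity is the difference between the +Ca2+ and −Ca2+ reactions.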

SMILES	Activity
CO[C@H]1O[C@H](CS(=O)(=O)C[C@H]2O[C@@H](OC)[C@H](O)[C@H](O)[C@@H]2O)[C@@H](O)[C@H](O)[C@@H]1O	45%
CO[C@H]1O[C@H](CS(=O)(=O)C[C@H]2O[C@H](OC)[C@H](O)[C@@H](O)[C@H]2O)[C@@H](O)[C@H](O)[C@@H]1O	53%
CO[C@H]1O[C@H](CS(=O)(=O)C[C@H]2O[C@H](OC)[C@H](O)[C@@H](O)[C@H]2O)[C@@H](O)[C@H](O)[C@H]1O	32%
CO[C@H]1O[C@H](CS(=O)(=O)C[C@H]2O[C@H](OC)[C@H](O)[C@@H](O)[C@@H]2O)[C@@H](O)[C@H](O)[C@@H]1O	43%
CO[C@H]1O[C@H](CS(=O)(=O)C[C@H]2O[C@H](OC)[C@H](O)[C@H](O)[C@@H]2O)[C@@H](O)[C@H](O)[C@H]1O	30%
CO[C@@H]1O[C@H](CS(=O)(=O)C[C@H]2O[C@@H](OC)[C@H](O)[C@H](O)[C@@H]2O)[C@@H](O)[C@@H](O)[C@H]1O	30%
CO[C@H]1O[C@H](CS(=O)(=O)C[C@H]2O[C@H](OC)[C@@H](O)[C@@H](O)[C@@H]2O)[C@@H](O)[C@H](O)[C@@H]1O	49%
CO[C@H]1O[C@H](CS(=O)(=O)C[C@H]2O[C@H](OC)[C@H](O)[C@@H](O)[C@@H]2O)[C@@H](O)[C@H](O)[C@H]1O	36%
